Reference: PMC2233905 (The Journal of General Physiology, 2004)

Key:
[1] = target: T1, hEag1 channels (Homo sapiens, UniProt O95259); assay: Inside-out patch recordings of hEag1 currents; assay type: cell-based; settings: for rate of block: inside-out, 500 nM astemizole
T1 sequence (O95259 1-989): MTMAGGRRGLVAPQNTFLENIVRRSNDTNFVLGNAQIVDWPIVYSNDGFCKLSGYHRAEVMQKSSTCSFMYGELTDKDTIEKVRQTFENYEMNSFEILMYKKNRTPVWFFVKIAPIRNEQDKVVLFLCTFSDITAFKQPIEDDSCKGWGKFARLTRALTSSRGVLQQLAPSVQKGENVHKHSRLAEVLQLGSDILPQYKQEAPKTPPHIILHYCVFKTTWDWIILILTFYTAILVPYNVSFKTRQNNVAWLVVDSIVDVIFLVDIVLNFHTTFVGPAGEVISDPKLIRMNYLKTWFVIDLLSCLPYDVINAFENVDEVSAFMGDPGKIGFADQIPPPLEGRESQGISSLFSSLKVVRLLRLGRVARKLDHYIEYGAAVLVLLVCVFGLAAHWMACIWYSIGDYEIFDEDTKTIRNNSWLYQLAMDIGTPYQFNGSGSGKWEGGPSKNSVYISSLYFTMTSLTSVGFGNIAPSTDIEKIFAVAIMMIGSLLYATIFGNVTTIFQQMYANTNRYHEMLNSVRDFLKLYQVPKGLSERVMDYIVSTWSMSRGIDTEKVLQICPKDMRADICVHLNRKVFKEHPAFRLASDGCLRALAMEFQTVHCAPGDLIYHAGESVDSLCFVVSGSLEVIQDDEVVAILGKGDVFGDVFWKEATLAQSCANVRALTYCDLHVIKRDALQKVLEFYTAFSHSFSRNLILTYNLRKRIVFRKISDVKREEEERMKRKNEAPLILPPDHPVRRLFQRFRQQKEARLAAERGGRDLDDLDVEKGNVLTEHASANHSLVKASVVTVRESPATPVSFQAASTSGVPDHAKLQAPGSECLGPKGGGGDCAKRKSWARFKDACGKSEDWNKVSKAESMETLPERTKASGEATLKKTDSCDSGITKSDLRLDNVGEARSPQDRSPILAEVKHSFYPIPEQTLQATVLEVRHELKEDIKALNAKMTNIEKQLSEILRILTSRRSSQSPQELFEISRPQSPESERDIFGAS
How it was run: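 Inside-out patches from hEag1-expressing cells at room temperature. Pipette: 145 NaCl, 5 KCl, 3 CaCl2, 1 MgCl2, 10 HEPES/NaOH pH 7.4. Successive 6-s pulses at 80 mV with drug applied for 2.5 s. Current ratios to preapplication traces were fitted with a single exponential to give the block time constant.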

[2] = system: cardiac IsK currents; settings: concentrations up to 10 μM; ref Suessbrich et al., 1996; cited from earlier work
[3] = target: T1, hEag1 channels; assay: Whole-cell patch-clamp of hEag1 currents in stably transfected HEK-293 cells; assay type: cell-based
[4] = system: cloned HERG; settings: HEK-293 cells; ref Zhou et al., 1999; cited from earlier work
[5] = target: T1, hEag1 channels; assay: Outside-out patch recordings of hEag1 currents; assay type: cell-based
How it was run: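 Outside-out patches from hEag1-expressing cells at room temperature. Successive 6-s recordings at 80 mV; drug applied to the extracellular face for 2.5 s, then removed. Currents were divided point-wise by control traces, and the time course was fitted with a single exponential to give the block or equilibration time constant and the steady-state fraction blocked.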

[6] = target: T2, Kv2.1 (Homo sapiens, UniProt Q14721); assay: Kv2.1 channels; assay type: cell-based; settings: concentrations up to 10 μM, unpublished data
T2 sequence (Q14721 1-858): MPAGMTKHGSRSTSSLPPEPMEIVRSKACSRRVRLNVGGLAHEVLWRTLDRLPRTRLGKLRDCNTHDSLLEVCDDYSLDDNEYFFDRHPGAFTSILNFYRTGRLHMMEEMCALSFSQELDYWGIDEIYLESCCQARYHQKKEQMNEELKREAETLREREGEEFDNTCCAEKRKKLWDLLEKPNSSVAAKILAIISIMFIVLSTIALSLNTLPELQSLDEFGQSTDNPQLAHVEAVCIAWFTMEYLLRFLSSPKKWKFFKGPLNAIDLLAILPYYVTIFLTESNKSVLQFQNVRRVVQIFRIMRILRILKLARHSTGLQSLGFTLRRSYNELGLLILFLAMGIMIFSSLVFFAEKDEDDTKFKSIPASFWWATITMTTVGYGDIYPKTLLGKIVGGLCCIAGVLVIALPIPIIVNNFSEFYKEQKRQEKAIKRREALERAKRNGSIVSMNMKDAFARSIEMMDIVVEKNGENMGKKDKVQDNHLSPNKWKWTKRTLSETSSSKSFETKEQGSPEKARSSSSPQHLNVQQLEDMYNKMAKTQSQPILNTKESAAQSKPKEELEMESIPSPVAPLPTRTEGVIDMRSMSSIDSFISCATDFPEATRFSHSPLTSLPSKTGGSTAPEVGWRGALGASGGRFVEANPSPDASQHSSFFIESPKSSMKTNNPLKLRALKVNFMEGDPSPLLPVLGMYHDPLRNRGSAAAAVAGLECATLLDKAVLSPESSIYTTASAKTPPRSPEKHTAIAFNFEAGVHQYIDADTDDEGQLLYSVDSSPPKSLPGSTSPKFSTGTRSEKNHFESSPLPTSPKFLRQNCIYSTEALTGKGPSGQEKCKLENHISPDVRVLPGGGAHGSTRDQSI

[7] = 10 μM imipramine or 1 μM astemizole
[8] = 200 μM internal TEA, 80 mV, 10 μM imipramine or 1 μM astemizole
[9] = control, 80 mV, 10 μM imipramine or 1 μM astemizole
[10] = nonsaturating concentrations, 80 mV

time constant of block in inside-out patches ([1]; bath pH 6.0, pipette pH 7.4, 80 mV): 387 ms | reversal of block on 2-s washout during the depolarization ([1]; inside-out patches): did not recover | rate of block ([1]; pHint 6.4): 6.7 ± 2 s⁻¹ | rate of block ([1]; pHint 7.4): 2.8 ± 0.2 s⁻¹ | Kd [3]: 109 nM | voltage dependence of block [3]: insensitive to membrane potential | current blocked ([3]; 100 nM astemizole in the presence of 5 μM imipramine, 60 mV): 38 ± 5% | current blocked ([3]; 100 nM astemizole, control external solution, 60 mV): 66 ± 3% | k of exponential fit to τclose(V) (tail current deactivation) [3, 7]: −0.025 | τ(0) of exponential fit to τclose(V) (tail current deactivation) [3, 7]: 10.75 ms | τ∞ of exponential fit to τclose(V) (tail current deactivation) [3, 7]: 0.75 ms | effect on whole-cell current when added to the intracellular solution ([3]; 25 μM in intracellular pH 6.4 solution (unpublished data)): substantial block | reduction of potency in the presence of internal TEA ([3]; 200 μM internal TEA): ~50% | current blocked [3, 8]: 42 ± 12% | τblock [3, 8]: 1084 ± 158 ms | effect of external TEA on the block ([3]; 7 mM external TEA): did not affect | IC50 ([3]; IC50(V), voltage-independent line through IC50 data, test potentials 20–120 mV): 120 nM | IC50 ([3]; IC50, whole-cell, pHext//pHint 6.4//7.35): 419 ± 68 nM | IC50 ([3]; IC50, whole-cell, pHext//pHint 7.4//6.4): 54 ± 12 nM | IC50 ([3]; IC50, whole-cell, pHext//pHint 7.4//8.4): 556 ± 69 nM | IC50 ([3]; IC50, whole-cell, pHext//pHint 8.4//7.35): 37 ± 7 nM | current blocked [3, 9]: 87 ± 3% | τblock [3, 9]: 317 ± 73 ms | slope of logIC50 versus difference between pHext and pHint ([3]; linear fit): −0.53 | slope of linear fit of τblock^−1 versus concentration [3, 10]: 4 s^−1μM^−1 | y intercept of linear fit of τblock^−1 versus concentration [3, 10]: 0.4 µM | time constant of block washout ([3]; pHext 7.4, pHint 6.4): 235 s | time course of block onset ([3]; pHext 7.4, pHint 6.4, 250 nM astemizole): 60 s | time constant of block washout ([3]; pHext 7.4, pHint 8.4): 25 s | time course of block onset ([3]; pHext 7.4, pHint 8.4, 5 μM astemizole): 20 s | Hill coefficient of dose–response plot ([3]; whole-cell, 80 mV): 1.32 | Hill coefficient of fit to τblock versus concentration ([3]; whole-cell, 80 mV): 1.32 | time constant of current decay (τblock) at the IC50 concentration ([3]; whole-cell, 80 mV): ~500 ms | τblock, maximum of Hill fit ([3]; whole-cell, 80 mV): 1.33 s | τblock, minimum of Hill fit ([3]; whole-cell, 80 mV): 0.024 s | time constant of block (equilibration of neutral drug) in outside-out patches ([5]; bath pH 6.0, pipette pH 7.4): 1.7 s | rate of the equilibration process across the membrane ([5]; outside-out, bath pH 6.0): 0.6 s⁻¹ | effect on current [6]: no significant effects
SMILES: COc1ccc(CCN2CCC(Nc3nc4ccccc4n3Cc3ccc(F)cc3)CC2)cc1 [astemizole]
effect on current [2]: no significant effects | IC50 [4]: 0.9 nM
